Results as given in ChEMBL document CHEMBL4265907, “Design, synthesis and pharmacological evaluation of N4,N6-disubstituted pyrimidine-4,6-diamine derivatives as potent EGFR inhibitors in non-small cell lung cancer” (Eur J Med Chem, 2018).
Active and inactive are the calls of the source. No cut-off for these calls is given here.

Key:
NCI-H3255 [1] = assay: Induction of apoptosis in human H3255 cells assessed as viable cells at 500 nM after 48 hrs by Annexin V-FITC/PI staining based flow cytometry (reference value: 87.9%); format: functional; details: NCI-H3255, 48 h, read-out: Activity
NCI-H3255 [2] = assay: Induction of apoptosis in human H3255 cells assessed as late apoptotic cells at 500 nM after 48 hrs by Annexin V-FITC/PI staining based flow cytometry (reference value: 1.77%); format: functional
NCI-H1975 [3] = assay: Induction of apoptosis in human NCI-H1975 cells assessed as necrotic cells at 500 nM after 48 hrs by Annexin V-FITC/PI staining based flow cytometry (reference value: 2.31%); format: functional
A-431 [4] = assay: Induction of apoptosis in human A431 cells assessed as necrotic cells at 1000 nM after 48 hrs by Annexin V-FITC/PI staining based flow cytometry (reference value: 4.16%); format: functional
A-431 [5] = assay: Induction of apoptosis in human A431 cells assessed as viable cells at 1000 nM after 48 hrs by Annexin V-FITC/PI staining based flow cytometry (reference value: 90.3%); format: functional; details: A-431, 48 h, read-out: Activity
[6] = target: T1, Epidermal growth factor receptor (Homo sapiens, UniProt P00533); assay: Inhibition of EGFR in human H1975 cells assessed as decrease in EGF-induced AKT phosphorylation by Western blot method; format: cell-based
T1 sequence (P00533 whole entry): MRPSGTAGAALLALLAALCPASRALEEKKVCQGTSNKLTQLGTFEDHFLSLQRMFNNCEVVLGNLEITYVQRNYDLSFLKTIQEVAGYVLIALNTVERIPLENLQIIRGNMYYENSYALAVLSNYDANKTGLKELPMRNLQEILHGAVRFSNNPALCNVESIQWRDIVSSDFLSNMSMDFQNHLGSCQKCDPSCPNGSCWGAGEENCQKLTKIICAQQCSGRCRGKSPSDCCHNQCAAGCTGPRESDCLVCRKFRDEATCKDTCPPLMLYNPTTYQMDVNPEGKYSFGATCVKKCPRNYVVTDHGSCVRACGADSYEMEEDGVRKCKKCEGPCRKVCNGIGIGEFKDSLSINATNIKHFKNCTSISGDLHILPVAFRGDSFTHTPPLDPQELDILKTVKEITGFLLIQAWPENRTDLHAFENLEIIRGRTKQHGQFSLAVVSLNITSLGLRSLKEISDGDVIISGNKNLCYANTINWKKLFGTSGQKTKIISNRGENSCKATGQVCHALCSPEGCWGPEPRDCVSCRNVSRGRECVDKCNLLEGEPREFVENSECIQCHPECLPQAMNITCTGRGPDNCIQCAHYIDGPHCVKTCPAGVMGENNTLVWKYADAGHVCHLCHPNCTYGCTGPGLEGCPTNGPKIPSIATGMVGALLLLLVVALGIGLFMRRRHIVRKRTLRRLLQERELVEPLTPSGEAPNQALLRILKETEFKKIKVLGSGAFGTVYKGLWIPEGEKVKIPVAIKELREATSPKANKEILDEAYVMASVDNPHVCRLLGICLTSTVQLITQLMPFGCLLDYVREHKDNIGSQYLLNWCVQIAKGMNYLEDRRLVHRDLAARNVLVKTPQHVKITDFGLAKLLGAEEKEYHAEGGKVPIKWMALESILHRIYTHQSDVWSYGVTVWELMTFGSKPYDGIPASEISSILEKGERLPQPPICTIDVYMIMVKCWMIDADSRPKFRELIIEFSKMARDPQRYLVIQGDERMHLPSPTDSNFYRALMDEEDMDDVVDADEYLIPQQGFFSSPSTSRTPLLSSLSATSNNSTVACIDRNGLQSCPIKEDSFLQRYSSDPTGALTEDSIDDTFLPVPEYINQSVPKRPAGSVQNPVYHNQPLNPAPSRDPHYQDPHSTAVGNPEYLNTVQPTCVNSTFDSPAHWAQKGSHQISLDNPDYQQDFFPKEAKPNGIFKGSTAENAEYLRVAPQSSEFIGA
Outline: (§1)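 Cell lysates prepared in protein lysis buffer and cleared at 12,000 g for 10 min at 4 °C. 50 μg protein per lane was run on a gel, transferred to PVDF and immunoblotted, with GAPDH as the loading control.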

[7] = target: T1, Epidermal growth factor receptor; assay: Inhibition of EGFR in human A431 cells assessed as decrease in EGF-induced AKT phosphorylation by Western blot method; format: cell-based; outline: as §1
[8] = target: T1, Epidermal growth factor receptor; assay: Inhibition of EGF-induced EGFR autophosphorylation at Y1068 residues in human A431 cells by Western blot method; format: cell-based; outline: as §1
NCI-H3255 [9] = assay: Induction of apoptosis in human H3255 cells assessed as necrotic cells at 250 nM after 48 hrs by Annexin V-FITC/PI staining based flow cytometry (reference value: 7.06%); format: functional
Mus musculus [10] = assay: In vivo inhibition of EGFR phosphorylation in tumor of BALB/C nude mouse xenografted with human PC9 cells at 15 to 30 mg/kg, ip qd administered for 19 days by immunohistochemical analysis; format: functional, organism-based
HCC827 [11] = assay: Induction of apoptosis in human HCC827 cells assessed as early apoptotic cells at 500 nM after 48 hrs by Annexin V-FITC/PI staining based flow cytometry (reference value: 2.83%); format: functional
HCC827 [12] = assay: Induction of apoptosis in human HCC827 cells assessed as late apoptotic cells at 500 nM after 48 hrs by Annexin V-FITC/PI staining based flow cytometry (reference value: 1.15%); format: functional
HCC827 [13] = assay: Induction of apoptosis in human HCC827 cells assessed as viable cells at 1000 nM after 48 hrs by Annexin V-FITC/PI staining based flow cytometry (reference value: 94.6%); format: functional; details: HCC827, 48 h, read-out: Activity
NCI-H1975 [14] = assay: Induction of apoptosis in human NCI-H1975 cells assessed as viable cells at 500 nM after 48 hrs by Annexin V-FITC/PI staining based flow cytometry (reference value: 93.7%); format: functional; details: NCI-H1975, 48 h, read-out: Activity
Mus musculus [15] = assay: In vivo inhibition of AKT phosphorylation in tumor of BALB/C nude mouse xenografted with human PC9 cells at 15 to 30 mg/kg, ip qd administered for 19 days by immunoblot method; format: functional, organism-based
A-431 [16] = assay: Induction of apoptosis in human A431 cells assessed as late apoptotic cells at 500 nM after 48 hrs by Annexin V-FITC/PI staining based flow cytometry (reference value: 2.11%); format: functional
NCI-H1975 [17] = assay: Induction of apoptosis in human NCI-H1975 cells assessed as necrotic cells at 1000 nM after 48 hrs by Annexin V-FITC/PI staining based flow cytometry (reference value: 2.31%); format: functional
HCC827 [18] = assay: Induction of apoptosis in human HCC827 cells assessed as late apoptotic cells at 1000 nM after 48 hrs by Annexin V-FITC/PI staining based flow cytometry (reference value: 1.15%); format: functional
NCI-H1975 [19] = assay: Induction of apoptosis in human NCI-H1975 cells assessed as necrotic cells at 250 nM after 48 hrs by Annexin V-FITC/PI staining based flow cytometry (reference value: 2.31%); format: functional
[20] = AUC (0 to t) in Sprague-Dawley rat at 30 mg/kg, po by UPLC-MS/MS analysis; format: ADME, organism-based; details: in vivo
Outline: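 Four female and four male Sprague-Dawley rats, 200-220 g, fasted 12 h, then given a single oral dose of 30 mg/kg as a 0.5% CMC-Na suspension. Blood sampled at 0.083, 0.25, 0.5, 1, 2, 4, 8 and 24 h, plasma separated by centrifugation at 4000 r/min for 10 min, and analysed by UPLC–MS/MS. Parameters reported as mean ± SD, n=6.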

HCC827 [21] = assay: Induction of apoptosis in human HCC827 cells assessed as viable cells after 48 hrs by Annexin V-FITC/PI staining based flow cytometry; format: functional, cell-based
[22] = target: T1, Epidermal growth factor receptor; assay: Inhibition of EGFR in human H3255 cells assessed as decrease in EGF-induced ERK1/2 phosphorylation by Western blot method; format: cell-based; outline: as §1
Rattus norvegicus = assay: Volume of distribution in Sprague-Dawley rat at 30 mg/kg, po by UPLC-MS/MS analysis; format: ADME, organism-based; details: in vivo
Outline: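 Sprague-Dawley rats (four female, four male; 200-220 g) were fasted 12 h and given a single oral 30 mg/kg dose as a 0.5% CMC-Na suspension. Blood was drawn at 0.083, 0.25, 0.5, 1, 2, 4, 8 and 24 h and centrifuged at 4000 r/min for 10 min. Samples were quantified by UPLC–MS/MS; parameters are reported for n=6.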

[23] = target: T1, Epidermal growth factor receptor; assay: Inhibition of EGFR in human H3255 cells assessed as decrease in EGF-induced AKT phosphorylation by Western blot method; format: cell-based; outline: as §1
A-431 [24] = assay: Induction of apoptosis in human A431 cells assessed as early apoptotic cells at 500 nM after 48 hrs by Annexin V-FITC/PI staining based flow cytometry (reference value: 3.40%); format: functional
HCC827 [25] = assay: Induction of apoptosis in human HCC827 cells assessed as early apoptotic cells at 250 nM after 48 hrs by Annexin V-FITC/PI staining based flow cytometry (reference value: 2.83%); format: functional
HCC827 [26] = assay: Induction of apoptosis in human HCC827 cells assessed as viable cells at 500 nM after 48 hrs by Annexin V-FITC/PI staining based flow cytometry (reference value: 94.6%); format: functional; details: HCC827, 48 h, read-out: Activity
A-431 [27] = assay: Induction of apoptosis in human A431 cells assessed as necrotic cells at 500 nM after 48 hrs by Annexin V-FITC/PI staining based flow cytometry (reference value: 4.16%); format: functional
NCI-H1975 [28] = assay: Induction of apoptosis in human NCI-H1975 cells assessed as late apoptotic cells after 48 hrs by Annexin V-FITC/PI staining based flow cytometry; format: functional, cell-based
NCI-H1975 [29] = assay: Induction of apoptosis in human NCI-H1975 cells assessed as early apoptotic cells at 500 nM after 48 hrs by Annexin V-FITC/PI staining based flow cytometry (reference value: 2.07%); format: functional

Which viability at 0.5 µM (NCI-H3255 [1]) does the source give for `COc1cccc(Nc2cc(Nc3cc(OC)ccc3OC)ncn2)c1` here?
The viability at 0.5 µM was 78.2%.

And the Activity (NCI-H3255 [2])?
The Activity was 5.35%.

And the Activity (NCI-H1975 [3])?
Its Activity is 6.93%.

And the Activity (A-431 [4])?
Its Activity is 3.61%.

And the viability at 1 µM (A-431 [5])?
The viability at 1 µM was 65.3%.

What about the inhibition [6] of the same compound?
The inhibition was “Dose-dependent effect”.

And the inhibition [7]?
Its inhibition is “Dose-dependent effect”.

And the inhibition [8]?
The inhibition was “Dose-dependent effect”.

And the Activity (NCI-H3255 [9])?
Its Activity is 4.27%.

And the inhibition (Mus musculus [10])?
The inhibition was “Active”.

What about the Activity (HCC827 [11]) of the same compound?
The Activity was 21.3%.

And the Activity (HCC827 [12])?
The Activity was 7.72%.

What about the viability at 1 µM (HCC827 [13]) of the same compound?
Its viability at 1 µM is 53.4%.

And the viability at 0.5 µM (NCI-H1975 [14])?
The viability at 0.5 µM was 52.5%.

And the inhibition (Mus musculus [15])?
Its inhibition is “Active”.

And the Activity (A-431 [16])?
The Activity was 8.57%.

And the Activity (NCI-H1975 [17])?
The Activity was 7.56%.

And the Activity (HCC827 [18])?
The Activity was 14.4%.

What about the Activity (NCI-H1975 [19]) of the same compound?
Its Activity is 7.95%.

And the AUC(0-t) [20]?
Its AUC(0-t) is 5700 ng·h/mL.

And the Activity (HCC827 [21])?
The Activity was “Dose-dependent effect”.

And the inhibition [22]?
The inhibition was “Dose-dependent effect”.

What about the Vd (Rattus norvegicus) of the same compound?
Its Vd is 0.03 L/kg.

And the inhibition [23]?
Its inhibition is “Dose-dependent effect”.

What about the Activity (A-431 [24]) of the same compound?
The Activity was 15.1%.

And the Activity (HCC827 [25])?
Its Activity is 15.5%.

And the viability at 0.5 µM (HCC827 [26])?
The viability at 0.5 µM was 61.8%.

And the Activity (A-431 [27])?
The Activity was 5.66%.

And the Activity (NCI-H1975 [28])?
Its Activity is “Dose-dependent effect”.

What about the Activity (NCI-H1975 [29]) of the same compound?
Its Activity is 25%.
